Consider 23 compounds from ChEMBL document CHEMBL2424553, “Synthesis, molecular docking and kinetic properties of β-hydroxy-β-phenylpropionyl-hydroxamic acids as Helicobacter pylori urease inhibitors” (Eur J Med Chem, 2013).

The target of one experiment is T1, Urease subunit alpha/Urease subunit beta (Helicobacter pylori (strain ATCC 700392 / 26695) (Campylobacterpylori), UniProt P69996). As to the kind of experiment: Inhibition of urease extracted from Helicobacter pylori ATCC 43504 assessed as ammonia production preincubated for 1.5 hrs by indophenol-based method. In outline: (§1)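 H. pylori ATCC 43504 grown 24 h at 37 °C in Brucella broth with 10% heat-inactivated horse serum under microaerobic gas (5% O2, 10% CO2, 85% N2). Cells pelleted (5000 g, 4 °C) and washed twice in PBS pH 7.4 to prepare urease. Enzyme pre-incubated with test compound 1.5 h at room temperature. Ammonia measured by the indophenol method. Run in triplicate.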
T1 sequence (P69996 whole entry): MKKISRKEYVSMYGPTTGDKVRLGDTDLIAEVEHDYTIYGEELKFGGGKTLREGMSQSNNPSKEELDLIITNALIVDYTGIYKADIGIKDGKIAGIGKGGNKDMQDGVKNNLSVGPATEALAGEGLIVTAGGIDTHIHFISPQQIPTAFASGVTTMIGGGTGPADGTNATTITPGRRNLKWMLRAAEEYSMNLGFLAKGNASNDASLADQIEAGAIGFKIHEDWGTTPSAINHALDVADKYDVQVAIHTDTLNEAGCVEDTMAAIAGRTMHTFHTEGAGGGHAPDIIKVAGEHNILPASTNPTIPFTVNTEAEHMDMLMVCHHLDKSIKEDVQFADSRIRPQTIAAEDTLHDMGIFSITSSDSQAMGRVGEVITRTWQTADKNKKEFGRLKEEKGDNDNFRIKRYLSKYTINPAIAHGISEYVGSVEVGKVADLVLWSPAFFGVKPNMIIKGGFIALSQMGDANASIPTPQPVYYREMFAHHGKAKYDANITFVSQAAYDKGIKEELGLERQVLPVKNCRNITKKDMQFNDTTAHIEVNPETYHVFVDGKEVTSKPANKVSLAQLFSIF
T1 sequence (P14916 whole entry, further chain): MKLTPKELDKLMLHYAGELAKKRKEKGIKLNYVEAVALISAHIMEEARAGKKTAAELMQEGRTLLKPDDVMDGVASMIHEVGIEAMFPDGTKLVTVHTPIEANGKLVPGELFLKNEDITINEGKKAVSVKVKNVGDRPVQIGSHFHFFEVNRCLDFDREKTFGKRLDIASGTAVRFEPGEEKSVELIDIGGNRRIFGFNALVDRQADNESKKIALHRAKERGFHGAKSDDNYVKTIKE
By IC50 is commonly meant the concentration at which inhibition is half-maximal. With `CN(C)c1ccc(C(=O)NO)cc1`, the IC50 was 77.9 µM. Still for that read-out and setting: with `O=C(CC(O)c1ccccc1)NO` (racemic) the figure was 15.6 µM; with `COc1ccccc1C(O)CC(=O)NO` (racemic), 38.5 µM; with `O=C(CC(O)c1ccccc1Cl)NO` (racemic), 1.19 µM.

As to `O=C(CC(O)c1ccccc1F)NO` (racemic), the IC50 stood at 5.6 µM. The same measure, in the same setting: next, `O=C(CC(O)c1cccc(O)c1)NO` (racemic): 131 µM. On the same count and under the same terms, next, `COc1cccc(C(O)CC(=O)NO)c1` (racemic): 23.2 µM.

On to `O=C(CC(O)c1cccc(Cl)c1)NO` (racemic), for which the IC50 worked out at 0.083 µM. On the same count and under the same terms, next, `O=C(CC(O)c1cccc(F)c1)NO` (racemic): 3.99 µM; `O=C(CC(O)c1cccc(C(F)(F)F)c1)NO` (racemic): 1.22 µM. In the case of `COc1ccc(C(O)CC(=O)NO)cc1` (racemic), the IC50 stood at 75.1 µM.

Take `O=C(CC(O)c1ccc(OCc2ccccc2)cc1)NO` (racemic): the IC50 is 61.5 µM. Same read-out and setting: next, `O=C(CC(O)c1ccc(Cl)cc1)NO` (racemic): 3.39 µM; `O=C(CC(O)c1ccc(F)cc1)NO` (racemic): 8.01 µM; `O=C(CC(O)c1ccc(C(F)(F)F)cc1)NO` (racemic): 7.89 µM. Still for that read-out and setting: next, `CN(C)c1ccc(C(O)CC(=O)NO)cc1` (racemic): 7.13 µM; `O=C(CC(O)c1cccc(Cl)c1Cl)NO` (racemic): 0.23 µM; `O=C(CC(O)c1ccc(Cl)c(Cl)c1)NO` (racemic): 0.37 µM.

As to `O=C(CC(O)c1cc(Cl)ccc1O)NO` (racemic), the IC50 was found to be 1.28 µM. Take `COc1ccc(F)cc1C(O)CC(=O)NO` (racemic): the IC50 was found to be 11 µM. On the same count and under the same terms, next, `O=C(CC(O)c1cc(Cl)cc(Cl)c1O)NO` (racemic): 1.04 µM; `CC(=O)NO` [ACETOHYDROXAMIC ACID]: 27.6 µM.

Another experiment addresses T1, Urease subunit alpha/Urease subunit beta. As to the kind of experiment: Mixed-type competitive inhibition of Helicobacter pylori ATCC 43504 urease using urea as substrate by Lineweaver-burk plot analysis.
For orientation: Ki means the dissociation constant of the complex between target and ligand, obtained from inhibition or displacement. Lower therefore signals higher affinity. Compound `O=C(CC(O)c1cccc(Cl)c1)NO` (racemic) returned a Ki of 0.014 µM. The compound `O=C(CC(O)c1cccc(Cl)c1Cl)NO` (racemic) showed a Ki of 0.045 µM.

For another experiment the target is unchanged. As to the kind of experiment: Inhibition of Helicobacter pylori urease. In outline: as §1
On to `O=c1c(O)c(-c2ccc(O)c(O)c2)oc2cc(O)cc(O)c12` [QUERCETIN], for which the IC50 was determined as 11.2 µM.

The target in a further experiment is T2, Urease subunit alpha/Urease subunit beta (Helicobacter pylori (strain ATCC 700392 / 26695) (Campylobacterpylori)) (UniProt P69996+P14916). As to the kind of experiment: Potency index, ratio of AHA IC50 to compound IC50 for Helicobacter pylori ATCC 43504 urease.
T2 sequence (P14916 whole entry, looked up): as the sequence (P14916 whole entry, further chain) above
T2 sequence (P69996 whole entry, looked up): as the sequence (P69996 whole entry) above
`O=C(CC(O)c1cccc(Cl)c1)NO` (racemic): the Ratio IC50 turned out to be 330.

The next experiment concerns the target T2, Urease subunit alpha/Urease subunit beta (Helicobacter pylori (strain ATCC 700392 / 26695) (Campylobacterpylori)). As to the kind of experiment: Ratio of IC50 for urease in Helicobacter pylori ATCC 43504 intact cell to IC50 for urease extracted from Helicobacter pylori ATCC 43504.
As for `O=C(CC(O)c1ccccc1Cl)NO` (racemic), the Ratio IC50 was determined as 3. As to `O=C(CC(O)c1cccc(F)c1)NO` (racemic), the Ratio IC50 is 3. Same read-out and setting: next, `O=C(CC(O)c1cccc(C(F)(F)F)c1)NO` (racemic): 3; `O=C(CC(O)c1cccc(Cl)c1Cl)NO` (racemic): 4; `O=C(CC(O)c1ccc(Cl)c(Cl)c1)NO` (racemic): 3. Regarding `O=C(CC(O)c1cc(Cl)ccc1O)NO` (racemic), the Ratio IC50 stood at 8.8.

Regarding `O=C(CC(O)c1cc(Cl)cc(Cl)c1O)NO` (racemic), the Ratio IC50 stood at 3.

For a further experiment, the target named is T1, Urease subunit alpha/Urease subunit beta. As to the kind of experiment: Inhibition of urease in Helicobacter pylori ATCC 43504 intact cell assessed as ammonia production preincubated for 1.5 hrs by indophenol-based method. An outline of the steps: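 H. pylori grown 24 h at 37 °C in Brucella broth with 10% heat-inactivated horse serum, microaerobic (5% O₂, 10% CO₂, 85% N₂); cells pelleted (5000 g, 4 °C), PBS-washed (pH 7.4), suspended at 4.0 × 10⁷ CFU/mL. Suspension with test compound preincubated 1.5 h at room temperature; ammonia measured by Weatherburn indophenol method.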
On to `O=C(CC(O)c1ccccc1Cl)NO` (racemic), for which the IC50 turned out to be 9.21 µM.

In the case of `O=C(CC(O)c1cccc(Cl)c1)NO` (racemic), the IC50 turned out to be 0.36 µM. On the same count and under the same terms, next, `O=C(CC(O)c1cccc(F)c1)NO` (racemic): 13.3 µM; `O=C(CC(O)c1cccc(C(F)(F)F)c1)NO` (racemic): 6.81 µM. Take `O=C(CC(O)c1cccc(Cl)c1Cl)NO` (racemic): the IC50 was 0.91 µM. As to `O=C(CC(O)c1ccc(Cl)c(Cl)c1)NO` (racemic), the IC50 worked out at 1.42 µM. The same measure, in the same setting: with `O=C(CC(O)c1cc(Cl)ccc1O)NO` (racemic) the figure was 11.3 µM; with `O=C(CC(O)c1cc(Cl)cc(Cl)c1O)NO` (racemic), 8.9 µM.

As for `CC(=O)NO` [ACETOHYDROXAMIC ACID], the IC50 came to 110 µM.
